Experimental data published in ChEMBL document CHEMBL2321757, “Anti-leukemic activity of ubiquinone-based compounds targeting trans-plasma membrane electron transport” (J Med Chem, 2013).
Activity calls are given as the source filed them. The rule behind the calls is not given here.

Key:
HL-60 [1] = test: Antiproliferative activity against human mitochondrial gene-knockout HL60 cells after 48 hrs by MTT assay; type: functional, cell-based; conditions: HL-60, 48 h
Method in brief: (§1)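 HL60 cells were grown in RPMI-1640 with 5% FBS. The mtDNA-knockout line was derived by 6−8 weeks in ethidium bromide (50 ng/mL) and kept with 50 μg/mL uridine and 1 mM pyruvate. Compound in DMSO was serially diluted 3-fold in RPMI […], in triplicate. Cells at 0.2 × 10⁶/mL final ran 48 h at 37 °C, 5% CO₂. MTT was added for 2 h, then overnight lysis, read at A570. IC50 is a dose-response mean ± SEM (n = 2/3).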

[2] = Inhibition of tPMET complex in human mitochondrial gene-knockout HL60 cells after 30 mins by WST-1/mPMS reduction assay; type: cell-based; conditions: HL-60, 0.5 h
Method in brief: (§2)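 Exponential-phase cells were resuspended in HBSS at 1.0 × 10⁶ cells/mL final. Compound in DMSO was serially diluted 10-fold in HBSS from 200 μM, in triplicate, and preincubated 30 min at 37 °C, 5% CO₂. WST-1 (500 μM final) with mPMS (20 μM final) was then added. Reduction was read in real time at 450 nm over 40 min. IC50 is a dose-response mean ± SEM (n = 2/3).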

HL-60 [3] = test: Antiproliferative activity against human HL60 cells after 48 hrs by MTT assay; type: functional, cell-based; conditions: HL-60, 48 h; method in brief: as §1
[4] = Inhibition of tPMET complex in human HL60 cells after 30 mins by WST-1/mPMS reduction assay; type: cell-based; conditions: HL-60, 0.5 h; method in brief: as §2
HL-60 [5] = test: Induction of apoptosis in human HL60 cells at 30 uM after 24 hrs by propidium iodide staining-based flow cytometric analysis; type: functional, cell-based
HL-60 [6] = test: Cell cycle arrest in human mitochondrial gene-knockout HL60 cells assessed as accumulation at S phase at 30 uM after 24 hrs by propidium iodide staining-based flow cytometric analysis (reference value: 24 %); type: functional
HL-60 [7] = test: Cell cycle arrest in human mitochondrial gene-knockout HL60 cells assessed as accumulation at G2 phase at 30 uM after 24 hrs by propidium iodide staining-based flow cytometric analysis (reference value: 18 %); type: functional
HL-60 [8] = test: Cell cycle arrest in human HL60 cells assessed as accumulation at S phase at 30 uM after 24 hrs by propidium iodide staining-based flow cytometric analysis (reference value: 28 %); type: functional
HL-60 [9] = test: Cell cycle arrest in human HL60 cells assessed as accumulation at sub G1 phase at 30 uM after 24 hrs by propidium iodide staining-based flow cytometric analysis (reference value: 11 %); type: functional
HL-60 [10] = test: Cell cycle arrest in human mitochondrial gene-knockout HL60 cells assessed as accumulation at G1 phase at 30 uM after 24 hrs by propidium iodide staining-based flow cytometric analysis (reference value: 55 %); type: functional
HL-60 [11] = test: Cell cycle arrest in human HL60 cells assessed as accumulation at G1 phase at 30 uM after 24 hrs by propidium iodide staining-based flow cytometric analysis (reference value: 38 %); type: functional
HL-60 [12] = test: Cell cycle arrest in human HL60 cells assessed as accumulation at G2 phase at 30 uM after 24 hrs by propidium iodide staining-based flow cytometric analysis (reference value: 22 %); type: functional
HL-60 [13] = test: Cell cycle arrest in human mitochondrial gene-knockout HL60 cells assessed as accumulation at sub G1 phase at 30 uM after 24 hrs by propidium iodide staining-based flow cytometric analysis (reference value: 3 %); type: functional
HL-60 [14] = test: Induction of apoptosis in human mitochondrial gene-knockout HL60 cells at 30 uM after 72 hrs by propidium iodide staining-based flow cytometric analysis; type: functional, cell-based

What does the source list for `COC1=C(OC)C(=O)C(CCCCCCCCCC[N+](Cc2ccccc2)(Cc2ccccc2)Cc2ccccc2)=C(C)C1=O`?
IC50 (HL-60 [1]): 3 µM; IC50 [2]: 54 µM; IC50 (HL-60 [3]): 2 µM; IC50 [4]: 14 µM; Activity (HL-60 [5]): Active

Which results are given for `COC1=C(OC)C(=O)C(CCCCCCCCCC[N+]2(C)CCOCC2)=C(C)C1=O`?
IC50 (HL-60 [1]): > 200 µM; IC50 [2]: > 200 µM; IC50 (HL-60 [3]): 1 µM; IC50 [4]: 122 µM

With `COC1=C(OC)C(=O)C(CCCCCCCCCCn2cc[n+](C)c2)=C(C)C1=O` as the compound, how does the IC50 (HL-60 [1]) read?
The IC50 was 44 µM.

And the IC50 [2]?
The IC50 was 78 µM.

What about the IC50 (HL-60 [3]) of the same compound?
Its IC50 is 35 µM.

What about the IC50 [4] of the same compound?
Its IC50 is 23 µM.

Which Activity (HL-60 [6]) does the source give for `COC1=C(OC)C(=O)C(CCCCCCCCCC[N+](C)(Cc2ccccc2)Cc2ccccc2)=C(C)C1=O.[I-]` here?
Its Activity is 0%.

What about the Activity (HL-60 [7]) of the same compound?
The Activity was 0%.

What about the Activity (HL-60 [8]) of the same compound?
The Activity was 8%.

And the IC50 (HL-60 [1])?
The IC50 was 3 µM.

What about the IC50 [2] of the same compound?
Its IC50 is 47 µM.

And the IC50 (HL-60 [3])?
Its IC50 is 3 µM.

What about the Activity (HL-60 [9]) of the same compound?
The Activity was 57%.

What about the Activity (HL-60 [10]) of the same compound?
The Activity was 35%.

And the Activity (HL-60 [11])?
The Activity was 24%.

And the Activity (HL-60 [12])?
The Activity was 10%.

And the Activity (HL-60 [13])?
Its Activity is 0%.

And the IC50 [4]?
Its IC50 is 10 µM.

And the Activity (HL-60 [5])?
The Activity was “Active”.

What does the source list for `COC1=C(OC)C(=O)C(CCCCCCCCCCN(Cc2ccccc2)Cc2ccccc2)=C(C)C1=O`?
IC50 (HL-60 [1]): > 200 µM; IC50 [2]: > 200 µM; IC50 (HL-60 [3]): 33 µM; IC50 [4]: > 200 µM

With `COC1=C(OC)C(=O)C(CCCO)=C(C)C1=O` as the compound, how does the IC50 (HL-60 [1]) read?
Its IC50 is 15 µM.

What about the IC50 [2] of the same compound?
Its IC50 is 92 µM.

And the IC50 (HL-60 [3])?
The IC50 was 13 µM.

And the IC50 [4]?
The IC50 was over 200 µM.

Which Activity (HL-60 [14]) does the source give for `COC1=C(OC)C(=O)C(CCCCCCCCCCOc2cc(O)cc(O)c2)=C(C)C1=O` here?
The Activity was “Active”.

What about the IC50 (HL-60 [1]) of the same compound?
The IC50 was 63 µM.

And the IC50 [2]?
Its IC50 is 13 µM.

What about the IC50 (HL-60 [3]) of the same compound?
Its IC50 is 16 µM.

What about the IC50 [4] of the same compound?
The IC50 was 6 µM.

And the Activity (HL-60 [5])?
Its Activity is “Active”.

For `COC1=C(OC)C(=O)C(CCCCCCCCCCOCc2cccc(S(=O)(=O)O)c2)=C(C)C1=O`, which IC50 (HL-60 [1]) is on record?
The IC50 was 120 µM.

What about the IC50 [2] of the same compound?
The IC50 was 70 µM.

And the IC50 (HL-60 [3])?
The IC50 was 143 µM.

And the IC50 [4]?
Its IC50 is 81 µM.

What does the source list for `COC1=C(OC)C(=O)C(CCCCCCCCCCN2CCOCC2)=C(C)C1=O`?
IC50 (HL-60 [1]): 15 µM; IC50 [2]: 46 µM; IC50 (HL-60 [3]): 3 µM; IC50 [4]: 33 µM

Which results are given for `COC1=C(OC)C(=O)C(CCCCCCCCCCc2c(O)cc(O)cc2O)=C(C)C1=O`?
IC50 (HL-60 [1]): > 200 µM; IC50 [2]: 9 µM; IC50 (HL-60 [3]): > 200 µM; IC50 [4]: 21 µM

What does the source list for `COC1=C(OC)C(=O)C(CCCCCCCCCCn2ccnc2)=C(C)C1=O`?
IC50 (HL-60 [1]): 15 µM; IC50 [2]: 33 µM; IC50 (HL-60 [3]): 3 µM; IC50 [4]: 14 µM

What does the source list for `COC1=C(OC)C(=O)C(CCCCCO)=C(C)C1=O`?
IC50 (HL-60 [1]): 8 µM; IC50 [2]: 123 µM; IC50 (HL-60 [3]): 13 µM; IC50 [4]: > 200 µM

For `COC1=C(OC)C(=O)C(CCCOCc2cccc(S(=O)(=O)O)c2)=C(C)C1=O`, which IC50 (HL-60 [1]) is on record?
The IC50 was over 200 µM.

And the IC50 [2]?
The IC50 was over 200 µM.

And the IC50 (HL-60 [3])?
The IC50 was over 200 µM.

What about the IC50 [4] of the same compound?
The IC50 was over 200 µM.

For `COC1=C(OC)C(=O)C(CCCCCCCCCCn2cc[n+](Cc3ccccc3)c2)=C(C)C1=O`, which IC50 (HL-60 [1]) is on record?
The IC50 was 5 µM.

And the IC50 [2]?
The IC50 was 68 µM.

And the IC50 (HL-60 [3])?
The IC50 was 2 µM.

What about the IC50 [4] of the same compound?
Its IC50 is 9 µM.

With `COC1=C(OC)C(=O)C(CCCCCCCCCCO)=C(C)C1=O` [IDEBENONE] as the compound, how does the Activity (HL-60 [6]) read?
The Activity was 36%.

And the Activity (HL-60 [7])?
Its Activity is 15%.

And the Activity (HL-60 [8])?
The Activity was 2%.

What about the IC50 (HL-60 [1]) of the same compound?
Its IC50 is over 200 µM.

And the IC50 [2]?
Its IC50 is 70 µM.

What about the IC50 (HL-60 [3]) of the same compound?
Its IC50 is 36 µM.

What about the Activity (HL-60 [9]) of the same compound?
The Activity was 12%.

And the Activity (HL-60 [10])?
The Activity was 36%.

And the Activity (HL-60 [11])?
The Activity was 51%.

And the Activity (HL-60 [12])?
Its Activity is 35%.

And the Activity (HL-60 [13])?
Its Activity is 99%.

What about the IC50 [4] of the same compound?
The IC50 was 77 µM.
